High-throughput results from PubChem.
A selection: hits, their analogues and other compounds. The true share with any hit is near 3%.
V-ATPase pHluor – yeast V-ATPase proton transport regulation by pHLuorin | S. cerevisiae, pHLuorin cytosolic pH fluorescence | response, % at 10 µM | actives 0.37% (n = 350,000) | AID 504577; in the data active = response mostly above about 7.3%, no sharp cut-off; inactive = mostly below about 5.4%; also: actives read high
AI-2 QS modul – modulators of Vibrio harveyi AI-2 quorum sensing system; AID 2094; Vibrio harveyi JMH597 AI-2 luminescence/OD600 ratio, 9 h; active compounds read low; strain lacks LuxN and CqsS sensors; 0 = neutral-control median; actives 0.4% (n = 300,000); activity change, % at 7.5 µM; in the data active = activity change below about -75%, passing the limit was not always enough;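 also: luminescence divided by OD600 gain over 9 h not by final OD600 alone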
HIF act – HIF pathway transcriptional activation | U2OS HRE-luciferase reporter, luminescence; normalized: DMSO 0%, desferrioxamine 100% | activation, % at 7.5 µM (by protocol) | actives 0.32% (n = 300,000) | AID 1910;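 active = mean activation of at least 10% of the iron chelator positive control signal, with at least half of replicates also reaching 10%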
NRP1-CendR mod – NRP-1/CendR interaction modulation. actives 0.85% (n = 360,000). AID 602438. inhibition, % at 25 µM. FAM-RPARPAR peptide binding to NRP-1, fluorescence polarization. O14786;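 active = inhibition or corrected inhibition above about 18%, plus a signal ratio from 0.5 to 1.5, limit read from the data, passing the limit was not always enough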
T cruzi repl – T. cruzi replication inhibition. T. cruzi beta-gal in NIH3T3, luminescence, 90 h. inhibition, % (no concentration beside the values). actives 1.4% (n = 300,000);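 active = mean inhibition across valid replicates above about 55%, limit read from the data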;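 also: signal also drops with host cell toxicity which is not excluded here; 0% = plate median of DMSO wells and 100% = zero luminescence signal; higher percent means less beta-gal luminescence so fewer parasites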
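System – NIH/3T3 host cells with β-galactosidase reporter T. cruzi · Doses – single 50 nL compound addition per well in DMSO · Reagent – 5000 T. cruzi trypomastigotes/well · Medium – Low-serum DMEM with 2% FBS · Timing – ≥90 h infection period, 3 h prior cell attachment · Evaluation – parasite load inhibition, % · Technique – GalScreen luminescence, 60 min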
CR mimetic SO – caloric restriction mimetics inhibiting age-related superoxide in yeast; S. cerevisiae aged cells, superoxide DHE fluorescence; active compounds read low; superoxide response (% of plate mean), % at 10 µM; actives 0.18% (n = 330,000); AID 2690;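 active = superoxide response under a set limit, about three screen SD below normal, cut at about 65% in these data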;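 also: yeast aged for seven days with compound at 30 °C before DHE staining; 100% = average MFI of all compound-treated wells on the plate with controls excluded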
An asterisk follows results filed as active; ? = inconclusive; / = no result given.

SMILES	V-ATPase pHluor	AI-2 QS modul	HIF act	NRP1-CendR mod	T cruzi repl	CR mimetic SO
CCOC(=O)C1=C(CNCc2ccc(C)cc2)NC(=O)NC1c1cc(C)ccc1C (stereo unspecified)	0	4	0	-2	-1	99
CC(C)(C)c1ccc(C(=O)N2CCN(c3ncccn3)CC2)cc1	2	16	0	-4	4	101
O=C(C1=C[C@@H](C2CC2)C[C@@H](OCCCCO)O1)N1CCN(Cc2ccc3c(c2)OCO3)CC1	-3	16	40*	4	-5	/
CCN(CC)S(=O)(=O)c1ccc2oc(SCC(=O)Nc3cc(C)on3)nc2c1	-2	35	1	12	60*	74
Cc1ccc(OCC(O)Cn2c3ccccc3c3ccccc32)cc1 (stereo unspecified)	0	14	/	-2	16	100
COc1ccc(/C=C/C(=O)OC2CCCN(C)C2)cc1 (stereo unspecified)	0	-2	1	-3	-1	102
COc1ccc(S(=O)(=O)NCCCN2CCCC2=O)c(OC)c1	1	22	0	12	3	100
CC(C(=O)N1CCN(c2ccc(Cl)cc2)CC1)c1ncc(C(F)(F)F)cc1Cl (stereo unspecified)	3	17	0	47*	-2	103
COC(=O)C1CCCCN1C(=O)c1cc(COc2cccc3cccnc23)on1 (stereo unspecified)	0	30	1	-8	-2	97
CCOC(=O)Cc1csc(NC(=O)CSc2ncnc3c2cnn3-c2ccccc2Cl)n1	-2	16	0	21*	21	/
O=C(CCN1C(=O)c2cccc3cccc(c23)C1=O)N1CCN(Cc2ccc3c(c2)OCO3)CC1	-2	3	0	-5	18	86
Cc1ccc(S(=O)(=O)N2C[C@@]3(O)Cn4c(=O)ccc(=O)n4C[C@@]3(OC(=O)NCC3CCCCC3)C2)cc1	/	/	/	-15	/	/
COc1cccc(CN2CCN(Cc3ccc(C#CC(C)(C)O)s3)CC2CCO)c1 (stereo unspecified)	-3	35	-1	0	10	128
Cc1ccc(S(=O)(=O)N(CC(=O)Nc2cccc([N+](=O)[O-])c2)C2CCCCC2)cc1	-3	35	0	0	-4	83
CN(C)c1ccc(-c2n(C)c3ccccc3[n+]2C)cc1	-4	6	0	10	73*	91
COc1ccccc1NC(=O)/C=C1\SCC(=O)N1C	1	2	-1	-20	71*	104
N#CCCN1CCN(CCC#N)CC1	-2	39	0	-9	-3	121
CCCCC(=O)N1CCN(c2nc3ccc(F)cc3s2)CC1	1	8	9.8*	3	-14	121
O=C(/C=C/C=C/c1ccc2c(c1)OCO2)N1CCCCC1	1	/	/	-1	/	83
O=C(N/N=C/c1ccc(O)c([N+](=O)[O-])c1)c1ccncc1	-4	32	0	11	-11	105
C[C@H]1CCC[C@@]2(O[C@@H](CCO)C[C@@H](O)[C@@H]2O)O1	-1	9	0	25*	-6	/
O=C1CSC(=Nc2ccccc2[N+](=O)[O-])N1	-3	8	0	12	-13	108
O=C(Nc1cc(Cl)ccc1-n1cncn1)c1ccc([N+](=O)[O-])s1	2	?	0	-28	69*	106
COc1ccc2cc(C(C)C(=O)N3CCC(C(N)=O)CC3)ccc2c1 (stereo unspecified)	5	-9	28*	5	1	106
CCCc1nc(C)cc(N2CCN(c3ccccc3)CC2)n1	-3	11	0	4	10	102
SMILES	V-ATPase pHluor	AI-2 QS modul	HIF act	NRP1-CendR mod	T cruzi repl	CR mimetic SO
O=C(NC1CCCC1)C(c1ccncc1)N(Cc1ccccc1)C(=O)c1ccc(-c2ccccc2)[nH]1 (stereo unspecified)	2	5	2	-6	61*	104
NC(N)=Nc1nc(-c2ccccc2)c2ccccc2n1	-2	30	0	7	81*	109
C=CS(=O)(=O)c1ccc(Oc2ccc(S(=O)(=O)C=C)cc2)cc1	1	?	-3	7	51	133
O=C(CN(C1CC1)S(=O)(=O)c1ccc(S(=O)(=O)N2CCCCCC2)cc1)Nc1ccccc1	2	11	0	-2	11	98
CCOC(=O)c1c(-c2ccc(OC)cc2)oc2cc(Br)c(O)cc12	3	0	-1	0	8	104
CC(C)n1nccc1NC(=O)COC(=O)c1ccc(NC(N)=O)cc1	1	/	/	24*	/	109
O=C(COC(=O)CC1Sc2ccccc2NC1=O)NCc1ccccc1 (stereo unspecified)	8	21	1	-8	-1	89
CCCc1n[nH]c2c1C(=O)CC(C)(C)C2	-3	13	0	-11	3	100
CC1CCC(NC(=O)C2CCC(CNS(=O)(=O)c3cccc4cccnc34)CC2)CC1 (stereo unspecified)	-3	17	-1	21*	0	89
O=C(CN1C(=O)COc2ccccc21)N(Cc1cccnc1)Cc1ccccc1F	1	40	0	4	76*	105
COc1ccc2[nH]c(C(O)(Cc3cccnc3)Cc3cccnc3)cc2c1	4	18	-1	5	57*	110
COc1cc2oc3ccc(C#Cc4ccc(N)cc4)cc3c(=O)c2cc1OC	2	20	1	-14	13	107
CCC(c1nnnn1CS(=O)(=O)c1ccc(C)cc1)N1CCN(c2nc3ccccc3s2)CC1 (stereo unspecified)	-3	10	0	6	75*	119
O=C(COc1ccc(Cl)cc1)NNC(=S)NCc1ccccc1	0	-19	0	-2	0	87
Cc1cc2n(n1)C(c1sccc1C)Nc1ccccc1-2 (stereo unspecified)	1	17	0	-2	11	98
Cc1cc(C)nc(N/N=C/C2=C(O)CC(c3ccc(F)cc3)CC2=O)n1 (stereo unspecified)	2	74	22*	2	10	100
Cc1ccc2[nH]c(C(=O)N/N=C/c3ccccc3O)c(C)c2c1	-1	0	169*	-1	70*	103
COc1cc(C)nc(NCc2ccccc2)n1	0	19	-1	8	8	107
Cc1c(C(=O)Nc2nc3ccccc3[nH]2)oc2ccc(Br)cc12	-2	0	1	12	56*	112
CCOc1ccc(S(=O)(=O)NC(C)(C)C)cc1-c1nc2c(C(C)(C)C)nn(C)c2c(=O)[nH]1	0	18	/	-14	67*	99
